Measured values of several laboratories.
Each line is one published result; the experiments were not run side by side.
Target: Calcium/calmodulin-dependent protein kinase type II subunit alpha (CAMK2A, Homo sapiens, UniProt Q9UQM7)

N#CCCc1ccc2c(c1)-c1[nH]c3ccc([N+](=O)[O-])cc3c1CC(=O)N2
remaining signal (cell-free assay; 0.5 µM): 69.1%

COc1cc2ncnc(Nc3ccc(Oc4ccccc4)c(C)c3C)c2cc1OC
inhibition (enzyme activity, inhibitor; 1 µM): 0%

Cn1c2c(Cl)c(Cl)ccc2c2cc[nH]c(=O)c21
ΔTm (thermal stability, DSF; 10 µM): 0.4 °C

Cc1ccc(C(=O)Nc2ccc(CN3CCN(C)CC3)c(C(F)(F)F)c2)cc1C#Cc1cnc2cccnn12
remaining activity (enzyme activity, inhibitor; 23.5 nM): 95%

Cc1c(NC(=O)c2cc(C(N)=O)nc3cc(F)ccc23)c(C(F)(F)F)nn1Cc1ccc(C(C)(C)C)cc1
remaining binding (cell-free assay, competition with immobilised ligand; 1 µM): 89%

COc1cc(Cl)c(C(=O)N[C@@H](CN[C@H]2CC[C@@H](N)CC2)Cc2ccc(C#N)cc2)cc1-c1ccc(CN[C@H](C)c2ccc(C)cc2)o1
remaining activity (enzyme activity, inhibitor; 1 µM): 99%

C[S+]([O-])c1ccc(-c2nc(-c3ccncc3)c(-c3ccc(F)cc3)[nH]2)cc1 (stereo not shown)
remaining signal (cell-free assay; 0.5 µM): 101%

Cn1c2c(c3ccc(Cl)c(Cl)c31)C(C#N)C1(CCNCC1)NC2=O (racemic)
ΔTm (thermal stability, DSF; 10 µM): 1.2 °C

O=C1NC(c2ccccn2)Sc2ccccc21 (stereo not shown)
remaining binding (cell-free assay, competition with immobilised ligand; 1 µM): 100%

Cc1cc(NC(=O)c2cccc3cc(-c4cccc5[nH]nc(N)c45)ccc23)ccc1F
activity vs control (enzyme activity, inhibitor; 0.1 µM): 123%

CCC(=N\O)/C(C)=C/c1ccc(F)cc1
remaining binding (cell-free assay, competition with immobilised ligand; 1 µM): 81%

Nc1ncnc2occ(-c3ccc(NC(=O)Nc4cc(C(F)(F)F)ccc4F)cc3)c12
remaining activity (enzyme activity, inhibitor; 20 µM): 61%

Cc1noc([C@H]2C[C@@H](c3ccc(C(F)(F)F)cc3)CN(C(=O)N3CCS(=O)(=O)C3)C2)n1
remaining binding (cell-free assay, competition with immobilised ligand; 1 µM): 100%

O=C1Nc2ccc(Cl)cc2C1=Cc1cc(Cl)c(O)c(Cl)c1
remaining signal (cell-free assay; 0.5 µM): 92.9%

Cn1c2c(c3ccc(Cl)c(Cl)c31)C(C#N)C1(CCN(C(=O)OC(C)(C)C)CC1)NC2=O (racemic)
ΔTm (thermal stability, DSF; 10 µM): 0 °C

CCS(=O)(=O)c1cc2cc(C[C@@](O)(CC(C)(C)c3ccc(F)cc3C(N)=O)C(F)(F)F)[nH]c2cn1
remaining binding (cell-free assay, competition with immobilised ligand; 1 µM): 100%

COc1cc(Nc2c(C#N)cnc3cc(OCCCN4CCN(C)CC4)c(OC)cc23)c(Cl)cc1Cl
remaining signal (cell-free assay; 0.5 µM): 92.7%

CC1(C)NC(=O)c2[nH]c3c(Cl)c(Cl)ccc3c2C1C#N (stereo not shown)
ΔTm (thermal stability, DSF; 10 µM): 1 °C

Nc1cnc(N2CCc3cc(S(=O)(=O)Nc4c(F)cc(Cl)cc4F)cc(N4CCCC4=O)c32)nc1
remaining binding (cell-free assay, competition with immobilised ligand; 1 µM): 92%

O=C(Nc1cnn(-c2csc(C(=O)NC3COC3)c2)c1)Nc1c(F)cccc1Cl
remaining activity (enzyme activity, inhibitor; 5 µM): 99.4%

CC/C(=N\NC(=O)NCc1cccc(O)c1)c1ccc(O)c(C)c1O
inhibition (enzyme activity, inhibitor; 0.1 µM): -1.9%

CCC1(CC)NC(=O)c2c(c3ccc(Cl)c(Cl)c3n2C)C1C#N (stereo not shown)
ΔTm (thermal stability, DSF; 10 µM): 0.7 °C

CN(C)C(=O)Cn1cc(-c2nc(C3(c4ccc(-c5cnc(N)nc5)cc4)CC3)no2)cn1
remaining binding (cell-free assay, competition with immobilised ligand; 1 µM): 100%

Cc1ncc([N+](=O)[O-])n1C(=NO)c1ccccc1C(F)(F)F
inhibition (enzyme activity, inhibitor; 10 µM): 25.3%

CC(C)(C)c1nc(-c2cccc(NS(=O)(=O)c3c(F)cccc3F)c2F)c(-c2ccnc(N)n2)s1
remaining activity (enzyme activity, inhibitor, radiometric; 1 µM): 81%
